Compound activity: PubChem, NMMLSC
MEKK2wt PB1 HTS – modulators of MEK5 binding to wildtype MEKK2, primary screen, biochemical, multiplex bead flow cytometry, Alexa488-MEK5; binding response (% of control), % at 10 µM; actives 1.1% (n = 290,000); AID 1531, 2009; Mitogen-activated protein kinase kinase kinase 2 (Homo sapiens), Q9Y2U5; Alexa488-MEK5 binding to MEKK2 WT; actives lie on both sides; in the data active = binding response below about 67% or above about 130%
MEKK2mut PB1 HTS – MEK5 binding signal on mutant MEKK2 PB1, primary screen, biochemical, multiplex bead flow cytometry, Alexa488-MEK5 | percent response, % at 10 µM | AID 1530, 2009 | Alexa488-MEK5 binding to MEKK2 mutant | actives 0.35% (n = 290,000); in the data active = percent response above about 24%, passing the limit was not always enough
ABCG2 inh – ABCG2 efflux pump inhibitors, primary screen, multiplex with ABCB1, IgMXP3 cells, flow cytometry. actives 0.1% (n = 190,000). JC-1 efflux. Broad substrate specificity ATP-binding cassette transporter ABCG2 (Homo sapiens), Q9UNQ0. inhibition, % at 6.6 µM. AID 1325, 2008;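 active = inhibition above 80%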
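System: two drug-resistant human cell lines, ABCG2 and ABCB1; controls: nicardipine high and DMSO low controls; times: 10 min exposure at 25 °C with rotation, no wash; detection: flow cytometry of retained JC-1 fluorescence; read-out basis: percent efflux inhibition, scaled nicardipine 100% to DMSO 0%; doses: one concentration, 6.6 µM final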
ABCB1 inh – ABCB1 efflux pump inhibitors, primary screen, cell-based, multiplex, flow cytometry, ABCG2 counter-screen | inhibition, % at 6.6 µM | CCRF-Adr cells, JC-1 efflux | actives 0.067% (n = 190,000) | ATP-dependent translocase ABCB1 (Homo sapiens), P08183; in the data active = inhibition above about 40%;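 note: higher value means more JC-1 retained so stronger ABCB1 efflux block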
MEKK3 PB1 HTS – modulators of MEKK3-MEK5 PB1 binding, primary screen, biochemical, wildtype MEKK3, multiplex bead flow cytometry, Alexa488-MEK5; bead-based flow cytometry, Alexa488-MEK5 binding to MEKK3; actives lie on both sides; 0 = blocked by unlabeled MEK5, 100 = vehicle; binding response (% of control), % at 10 µM; actives 1.4% (n = 290,000); AID 1529, 2009;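 active = binding response more than 3 SD above or below the average of its plate-row segment, actives on both sides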;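 note: Alexa488 bead fluorescence after subtracting the streptavidin-only scavenger bead signal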
Target sequence (Q99759 whole entry, looked up): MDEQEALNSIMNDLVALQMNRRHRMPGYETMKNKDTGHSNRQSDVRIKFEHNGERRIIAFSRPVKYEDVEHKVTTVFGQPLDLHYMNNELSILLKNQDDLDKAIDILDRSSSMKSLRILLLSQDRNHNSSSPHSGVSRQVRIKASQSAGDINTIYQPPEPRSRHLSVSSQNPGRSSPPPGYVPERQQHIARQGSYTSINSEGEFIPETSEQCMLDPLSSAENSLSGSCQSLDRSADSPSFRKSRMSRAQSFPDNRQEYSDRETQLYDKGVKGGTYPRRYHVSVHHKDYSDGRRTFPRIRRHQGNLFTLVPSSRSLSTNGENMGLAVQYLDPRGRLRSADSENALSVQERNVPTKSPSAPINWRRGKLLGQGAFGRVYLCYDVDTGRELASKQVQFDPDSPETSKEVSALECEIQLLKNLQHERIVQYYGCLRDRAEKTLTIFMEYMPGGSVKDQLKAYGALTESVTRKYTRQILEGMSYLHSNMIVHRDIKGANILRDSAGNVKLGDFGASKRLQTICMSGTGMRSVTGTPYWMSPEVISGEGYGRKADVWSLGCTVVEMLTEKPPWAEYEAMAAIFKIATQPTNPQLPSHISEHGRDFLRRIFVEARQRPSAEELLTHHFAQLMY
MEKK2wt confirm – modulators of MEK5 binding to wildtype MEKK2, confirmation, biochemical, single concentration, multiplex bead flow cytometry. actives 2.4% (n = 5,900). Alexa488-MEK5 binding to MEKK2 WT; actives lie on both sides. binding response (% of control), % at 10 µM. AID 1892, 2009. shares compounds with MEKK3 PB1 HTS; in the data active = binding response below about 16% or above about 210%; inactive = in between
MEKK2mut confirm – mutant MEKK2 PB1-MEK5 binding signal retest – biochemical, single concentration, multiplex bead flow cytometry, confirmation; shares compounds with MEKK3 PB1 HTS; Alexa488-MEK5 binding to MEKK2 mutant; percent response, % at 10 µM; actives 2% (n = 5,900); in the data active = percent response mostly above about 71%, no sharp cut-off; inactive = mostly below about 38%;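 note: higher means compound restores mutant binding toward wildtype level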
MEKK3 confirm – MEKK3 wild-type PB1 binding to MEK5, inhibitors, confirmation, biochemical, bead multiplex flow cytometry, single concentration, wildtype; binding response (% of control), % at 10 µM; AID 1894, 2009; Alexa488-MEK5 binding to MEKK3; active compounds read low; shares compounds with MEKK3 PB1 HTS; actives 1.8% (n = 5,900);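 active = binding response below 72% of control, or above a set upper limit, though filed actives all read lower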;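 note: lower values mean stronger disruption of MEK5 binding to MEKK3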
A number is an active result; n = inactive; x = no result given; [ ] = another dose, or the depositor's remark. A selection: hits, their analogues and other compounds. The true share with any hit is near 2.3%.

SMILES | MEKK2wt PB1 HTS | MEKK2mut PB1 HTS | ABCG2 inh | ABCB1 inh | MEKK3 PB1 HTS | MEKK2wt confirm | MEKK2mut confirm | MEKK3 confirm
Cc1ccc(-n2nnc3c(=O)n(Cc4ccccn4)cnc32)cc1C | n | 175 | n | n | n | n | n | n
CN(C)C(=O)CSc1nc2ccc(C(=O)c3ccccc3)cc2[nH]1 | n | n | x | x | n | x | x | x
N=c1c2c(-c3ccccc3)c(-c3ccccc3)n(Cc3ccco3)c2ncn1Cc1ccccc1 | 156 | n | n | n | n | n | n | n
O=C(O)c1cccnc1SC1CC(=O)N(c2ccccc2)C1=O (configuration not stated) | n | n | x | x | 128 | n | n | n
OCC1(Cc2ccc(F)cc2)CCCN(CCCC(F)(F)F)C1 (configuration not stated) | n | n | x | x | n | x | x | x
COc1ccc(OC)c2sc(N(CCN(C)C)C(=O)/C=C/c3cccs3)nc12 | n | n | x | x | n | x | x | x
CC(=O)N1CCN(c2ccccc2NC(=O)c2ccc(-c3cccc([N+](=O)[O-])c3)o2)CC1 | n | n | n | n | n | x | x | x
Cc1cc(NC(=O)c2cc(Cl)ccc2Cl)no1 | n | n | n | n | n | x | x | x
O=[N+]([O-])c1cc(C(F)(F)F)cc([N+](=O)[O-])c1NCCCNc1ccc([N+](=O)[O-])c2cccnc12 | n | n | n | n | 68[inhibitor] | n | n | n
N#CCCN(CCC#N)C(=S)NC1CC2C=CC1C2 (configuration not stated) | n | n | x | x | n | x | x | x
Cc1cccc(Nc2ccc([N+](=O)[O-])cn2)c1 | n | n | x | x | n | x | x | x
CC(OC(=O)c1cccs1)C(=O)NCc1ccccc1 (configuration not stated) | n | n | n | n | 131 | n | n | n
CC1(C)CCc2c([nH]c3ccccc3c2=O)O1 | n | n | n | n | n | x | x | x
CCOC(=O)c1c(N)sc(C(N)=O)c1C | n | n | n | n | n | x | x | x
COc1ccc(-c2cc(-n3c(C(F)(F)F)nc4ccccc43)n(CCC#N)n2)cc1 | n | n | n | n | 82[inhibitor] | n | n | n
Cc1cccc(NC(=O)Cn2c([N+](=O)[O-])cnc2C)c1C | n | n | n | n | 136.0 | n | n | n
CCCCOc1ccc(CONS(=O)(=O)c2ccc(NC(C)=O)cc2)cc1Cl | n | n | n | n | 160 | n | n | n
CC(C)(C)CN1CCN(Cc2c[nH]c3ccccc23)CC1CCO (configuration not stated) | n | n | x | x | n | x | x | x
O=C(NCc1ccc(F)cc1)C1CC(=O)N(CCc2ccccc2)C1 (configuration not stated) | 3.0[inhibitor] | n | n | n | 2.0[inhibitor] | n | n | n
COc1ccc(C(OC(=O)c2ccco2)C(=O)NC(C)(C)C)cc1 (configuration not stated) | n | n | n | n | 139 | n | n | n
O=C(NCc1ccc(F)cc1)C1Cc2ccccc2CN1C(=O)c1ccco1 (configuration not stated) | n | n | n | n | 69[inhibitor] | n | n | n
Cn1c(CC(=O)NC(C)(C)CO)c(Sc2ccccc2)c2ccccc21 | n | n | n | n | n | x | x | x
COc1ccc(/C(C)=N\Nc2nc(-c3ccccc3)cc(=O)[nH]2)cc1 | n | n | n | n | n | x | x | x
COC(=O)C1=C(C(=O)OC)[C@@H]2N(C)c3ccc(OC)cc3[C@@]23C[C@@H](C(=O)OC)N(C(=O)NC2CCCCC2)C3=N1 | 3.0[inhibitor] | n | x | x | 2.0[inhibitor] | n | n | n
Cc1cc(NC(=O)c2ccccc2Cl)no1 | n | n | n | n | 35.0[inhibitor] | n | n | n
SMILES | MEKK2wt PB1 HTS | MEKK2mut PB1 HTS | ABCG2 inh | ABCB1 inh | MEKK3 PB1 HTS | MEKK2wt confirm | MEKK2mut confirm | MEKK3 confirm
CCc1nnc(NC(=O)C2CC(=O)N(Cc3ccccc3)C2)s1 (configuration not stated) | n | n | n | n | n | x | x | x
COc1ccc(C(=NNc2ccccc2C(=O)O)c2ccc(OC)cc2)cc1 | n | n | n | n | 150 | n | n | n
Cc1ccc(S(=O)(=O)N2CCC(C(=O)NCCc3ccccc3)CC2)cc1 | n | n | n | n | n | x | x | x
Cc1nn(CC(C)C)c(Cl)c1C(=O)N(c1ccc(Cl)cc1F)S(C)(=O)=O | n | n | x | x | n | x | x | x
COc1cc(/C=N/NC(=O)c2sc(N)c(C#N)c2C)ccc1O | n | n | n | n | n | x | x | x
CCOc1ccc(NS(=O)(=O)c2ccc3c(c2)N(C(C)=O)CCS3)cc1 | n | n | x | x | n | x | x | x
O=C(C[n+]1cnn(CC(=O)c2ccc(Cl)cc2Cl)c1)c1ccc([N+](=O)[O-])cc1 | 157.0 | n | n | n | n | n | n | n
Cc1noc(C)c1COc1ccc(C(=O)OCc2nnc(-c3ccc(Cl)cc3)o2)cc1 | 2.0[inhibitor] | n | n | n | 2.0[inhibitor] | n | n | n
CCOC(=O)N1CCN(C(=O)CSc2nc(-c3cccc(C)c3)ns2)CC1 | 134 | n | n | n | 147 | n | n | n
COc1ccc(-c2nnc(-c3ccc(N(C)C)cc3)o2)cc1 | n | n | n | n | n | x | x | x
CCOC(=O)Nc1ccc2c(c1)N(C(=O)CN1CCN(CCO)CC1)c1ccccc1CC2 | n | n | x | x | n | x | x | x
CCN(c1ccccc1)S(=O)(=O)c1cc(C(=O)Nc2ccccc2Cl)ccc1F | n | n | n | n | 66[inhibitor] | n | n | n
CC1CN(CCCCOc2ccc(Cl)c3ccccc23)CC(C)O1 (configuration not stated) | 162.0 | n | x | x | n | n | n | n
O=C(N/N=C/c1cc([N+](=O)[O-])ccc1N1CCCCCC1)c1ccccn1 | n | n | n | n | n | x | x | x
O=C(CSc1ccc(-c2ccco2)nn1)NCc1ccc(F)cc1 | n | n | n | n | n | x | x | x
CC(NC(=O)CN(c1ccccc1F)S(C)(=O)=O)c1ccccc1 (configuration not stated) | n | 27 | x | x | n | n | n | n
